Measurements as given in ChEMBL document CHEMBL1926502, “The discovery of UK-369003, a novel PDE5 inhibitor with the potential for oral bioavailability and dose-proportional pharmacokinetics” (Bioorg Med Chem, 2012).
Values after ≈ are worked out from the molar mass of the structure shown.

Legend:
[1] = species on record: Homo sapiens; test: Selectivity ratio of IC50 for PDE6 to IC50 for human PDE5
Summary of the method: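 PDE5 was prepared from human corpus cavernosum and cone PDE6 from dog retina (anion-exchange fraction). IC50s came from concentration–response curves in a scintillation proximity assay with [3H]/unlabelled cGMP (1:3) at about 1/3 Km, so IC50 = Ki. Buffer was 20 mM Tris-HCl pH 7.4, 5 mM MgCl2, 1 mg/mL BSA; 30–60 min at 30 °C, <30% turnover. Ratio = PDE6 IC50/PDE5 IC50.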

[2] = target: cGMP-specific 3',5'-cyclic phosphodiesterase (Homo sapiens, UniProt O76074); test: Inhibition of human PDE5 isolated from corpus cavernosum after 30 to 60 mins by scintillation counting method
[3] = tested on: Caco-2; test: Efflux ratio of apparent permeability from apical to basolateral to basolateral to apical side of human Caco2 cells; assay type: ADME, cell-based
Summary of the method: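 Caco-2 cell monolayers; flux measured in both directions, and the efflux ratio is taken as apical→basolateral flux divided by basolateral→apical flux.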

[4] = Apparent permeability from apical to basolateral side of human Caco2 cells at 25 uM; assay type: ADME, cell-based; settings: Caco-2
[5] = Lipophilicity, log D of the compound at pH 7.4; assay type: physicochemical; settings: buffer
[6] = Half life in human liver microsomes; assay type: ADME, Microsome
[7] = tested on: Homo sapiens; test: AUC in human at 1.43 mg/kg, po; assay type: ADME, organism-based, Plasma; design: dose 1.43 mg/kg, route oral; settings: in vivo
Summary of the method: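 Human pharmacokinetic study. The oral arm was given at 1.43 mg/kg, and a separate intravenous arm at 0.43 mg/kg. AUC (ng h/ml) was derived from the oral dosing, alongside Cmax, Tmax and oral bioavailability.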

[8] = Aqueous solubility of the compound at pH 6.7; assay type: physicochemical; settings: buffer
[9] = Oral bioavailability in rat at 2 mg/kg; assay type: ADME, organism-based; settings: in vivo
[10] = Oral bioavailability in dog at 1 mg/kg; assay type: ADME, organism-based, Canis lupus familiaris; settings: in vivo
[11] = Elimination half life in dog at 0.5 mg/kg, iv and 1 mg/kg, po; assay type: ADME, organism-based, Canis lupus familiaris; settings: in vivo, read-out: beta t1/2 (converted)
[12] = Volume of distribution in human at 0.43 mg/kg, iv; assay type: ADME, organism-based; design: dose 0.43 mg/kg, route intravenous; settings: in vivo
[13] = Clearance in rat at 1 mg/kg, iv; assay type: ADME, organism-based; design: dose 1 mg/kg, route intravenous; settings: in vivo
[14] = Tmax in human at 1.43 mg/kg, po; assay type: ADME, organism-based; design: dose 1.43 mg/kg, route oral; settings: in vivo
[15] = Elimination half life in human at 0.43 mg/kg, iv; assay type: ADME, organism-based; design: dose 0.43 mg/kg, route intravenous; settings: in vivo, read-out: beta t1/2 (converted)
[16] = tested on: Homo sapiens; test: Oral bioavailability in human at 1.43 mg/kg; assay type: ADME, organism-based; settings: in vivo
[17] = Clearance in dog at 0.5 mg/kg, iv; assay type: ADME, organism-based, Canis lupus familiaris; design: dose 0.5 mg/kg, route intravenous; settings: in vivo
[18] = Aqueous solubility of the compound in 0.2 M lactate buffer at pH 4.3; assay type: physicochemical
[19] = Volume of distribution in dog at 0.5 mg/kg, iv and 1 mg/kg, po; assay type: ADME, organism-based, Canis lupus familiaris; settings: in vivo
[20] = Volume of distribution in rat at 1 mg/kg, iv and 2 mg/kg, po; assay type: ADME, organism-based; settings: in vivo
[21] = Cmax in human at 1.43 mg/kg, po; assay type: ADME, organism-based; design: dose 1.43 mg/kg, route oral; settings: in vivo
[22] = Elimination half life in rat at 1 mg/kg, iv and 2 mg/kg, po; assay type: ADME, organism-based; settings: in vivo, read-out: beta t1/2 (converted)

Row | Compound | Ratio IC50 [1] | IC50 [2] [nM] | further results
1 | CCOc1ncc(S(=O)(=O)N2CCN(CC)CC2)cc1-c1nc2c(CC)n(C3CNC3)nc2c(=O)[nH]1 | 28 | 15.8 | –
2 | CCCCOc1ncc(S(=O)(=O)N2CCN(CC)CC2)cc1-c1nc2c(CC)n(CCN(C)C)nc2c(=O)[nH]1 | 171 | 1 | Ratio [3]: 7; Papp A→B at 25 µM [4]: 2.8 ×10⁻⁶ cm/s; logD [5]: 3
3 | CCOc1ncc(S(=O)(=O)N2CCN(CC)CC2)cc1-c1nc2c3n(nc2c(=O)[nH]1)CCCC3 | 70 | 10.8 | –
4 | CCCOc1ncc(S(=O)(=O)N2CCN(CC)CC2)cc1-c1nc2c(CC)n(CCOC)nc2c(=O)[nH]1 | 51 | 0.69 | –
5 | CCc1c2nc(-c3cc(S(=O)(=O)N4CCN(CC)CC4)cnc3OCCOC)[nH]c(=O)c2nn1CC(C)C | 331 | 1.04 | Ratio [3]: 2.5; Papp A→B at 25 µM [4]: 24 ×10⁻⁶ cm/s; logD [5]: 2.8; half-life [6]: 11 min
6 | CCCCOc1ncc(S(=O)(=O)N2CCN(CC)CC2)cc1-c1nc2c(CC)n(C3CCN(S(C)(=O)=O)CC3)nc2c(=O)[nH]1 | 100 | 0.31 | –
7 | CCOc1ncc(S(=O)(=O)N2CCN(CC)CC2)cc1-c1nc2c3n(nc2c(=O)[nH]1)CCCC3C (single isomer, unassigned; (-)) [listing 1 of 2 here] | – | 3.7 | –
8 | CCc1c2nc(-c3cc(S(=O)(=O)N4CCN(CC)CC4)cnc3OCCOC)[nH]c(=O)c2nn1C(C)C | 354 | 1.36 | –
9 | CCN1CCN(S(=O)(=O)c2cnc(OCCOC)c(-c3nc4c5n(nc4c(=O)[nH]3)CCCC5)c2)CC1 | 392 | 8.5 | –
10 | CCCCOc1ncc(S(=O)(=O)N2CCN(CC)CC2)cc1-c1nc2c(CC)n(C3CCN(C)CC3)nc2c(=O)[nH]1 | 184 | 0.74 | –
11 | CCOc1ncc(S(=O)(=O)N2CCN(CC)CC2)cc1-c1nc2c(CC)n(CCOC)nc2c(=O)[nH]1 | – | 1.23 | AUC [7]: 95.2 ng·h/mL; solubility [8]: 100 mg/mL (≈ 192 mM); bioavailability [9]: 61%; Papp A→B at 25 µM [4]: 16 ×10⁻⁶ cm/s; bioavailability [10]: 55%; logD [5]: 2.1; half-life [11]: 126 min; Vd [12]: 2.8 L/kg; clearance [13]: 26.6 mL/min/kg; Tmax [14]: 60 min; half-life [6]: 28 min; half-life [15]: 156 min; F [16]: 34%; clearance [17]: 16 mL/min/kg; solubility [18]: > 14 mg/mL; Vd [19]: 2.8 L/kg; Vd [20]: 2.2 L/kg; Cmax [21]: 205 ng/mL; half-life [22]: 57 min
12 | CCOc1ncc(S(=O)(=O)N2CCN(CC)CC2)cc1-c1nc2c3n(nc2c(=O)[nH]1)CCCC3C (single isomer, unassigned; (+)) [listing 1 of 2 here] | 125 | – | –
13 | CCOc1ncc(S(=O)(=O)N2CCN(CC)CC2)cc1-c1nc2c3n(nc2c(=O)[nH]1)CCCC3C (single isomer, unassigned; (-)) [listing 2 of 2 here] | 55 | – | –
14 | CCc1c2nc(-c3cc(S(=O)(=O)N4CCN(CC)CC4)cnc3OCCOC)[nH]c(=O)c2nn1CC1CC1 | 189 | 1.01 | –
15 | CCc1c2nc(-c3cc(S(=O)(=O)N4CCN(CC)CC4)cnc3OCCOC)[nH]c(=O)c2nn1CCN1CCOCC1 | 210 | 1.27 | Ratio [3]: 8; Papp A→B at 25 µM [4]: 2.8 ×10⁻⁶ cm/s; logD [5]: 1.1; half-life [6]: 48 min
16 | CCCOc1ccc(S(=O)(=O)N2CCN(CC)CC2)cc1-c1nc2c(CC)n(Cc3ccccn3)nc2c(=O)[nH]1 | 842 | – | –
17 | CCN1CCN(S(=O)(=O)c2cnc(OCCOC)c(-c3nc4c5n(nc4c(=O)[nH]3)CCCC5C)c2)CC1 (single isomer, unassigned; (-)) [listing 1 of 2 here] | – | 1.96 | Ratio [3]: 1.5; Papp A→B at 25 µM [4]: 24 ×10⁻⁶ cm/s; bioavailability [10]: 18%; logD [5]: 1.6; half-life [11]: 90 min; half-life [6]: 11.2 min; clearance [17]: 20 mL/min/kg; Vd [19]: 2.6 L/kg
18 | CCOc1ncc(S(=O)(=O)N2CCN(CC)CC2)cc1-c1nc2c(CC)n(C3CN(C)C3)nc2c(=O)[nH]1 | 52 | 8.2 | –

Row | Compound | Ratio IC50 [1] | IC50 [2] [nM] | further results
19 | CCc1c2nc(-c3cc(S(=O)(=O)N4CCN(CC)CC4)cnc3OCC(C)C)[nH]c(=O)c2nn1CCCN(C)C | 404 | 2.44 | –
20 | CCN1CCN(S(=O)(=O)c2cnc(OCCOC)c(-c3nc4c5n(nc4c(=O)[nH]3)CCCC5C)c2)CC1 (single isomer, unassigned; (+)) [listing 1 of 2 here] | – | 2.76 | –
21 | CCc1c2nc(-c3cc(S(=O)(=O)N4CCN(C)CC4)cnc3OCCOC)[nH]c(=O)c2nn1CC(C)C | 237 | 2.89 | Ratio [3]: 2.2; Papp A→B at 25 µM [4]: 19 ×10⁻⁶ cm/s; logD [5]: 2.3; half-life [6]: 28 min
22 | CCc1c2nc(-c3cc(S(=O)(=O)N4CCN(CC)CC4)cnc3OCCOC)[nH]c(=O)c2nn1C1CCC1 | 219 | 1.76 | –
23 | CCN1CCN(S(=O)(=O)c2cnc(OCCOC)c(-c3nc4c5n(nc4c(=O)[nH]3)CCCC5C)c2)CC1 (single isomer, unassigned; (+)) [listing 2 of 2 here] | 149 | – | –
24 | CCCn1nc2c(=O)[nH]c(-c3cc(S(=O)(=O)N4CCN(CC)CC4)cnc3OCCOC)nc2c1CC | 170 | 1.83 | –
25 | CCc1c2nc(-c3cc(S(=O)(=O)N4CCN(CC)CC4)cnc3OCCOC)[nH]c(=O)c2nn1CCOC | 306 | 1.53 | Ratio [3]: 4.2; Papp A→B at 25 µM [4]: 9 ×10⁻⁶ cm/s; logD [5]: 1.4; half-life [6]: 70 min
26 | CCCOc1ncc(S(=O)(=O)N2CCN(CC)CC2)cc1-c1nc2c3n(nc2c(=O)[nH]1)CCCC3 | 55 | 2.47 | –
27 | CCN1CCN(S(=O)(=O)c2cnc(OCCOC)c(-c3nc4c5n(nc4c(=O)[nH]3)CCCC5C)c2)CC1 (single isomer, unassigned; (-)) [listing 2 of 2 here] | 490 | – | –
28 | CCc1c2nc(-c3cc(S(=O)(=O)N4CCN(CC)CC4)cnc3OCc3ccccn3)[nH]c(=O)c2nn1CCOC | 309 | 0.75 | –
29 | CCc1c2nc(-c3cc(S(=O)(=O)N4CCN(CC)CC4)cnc3OCC(C)C)[nH]c(=O)c2nn1CCOC | 204 | 0.69 | Ratio [3]: 1.1; Papp A→B at 25 µM [4]: 40 ×10⁻⁶ cm/s; logD [5]: 2.9; half-life [6]: 7 min
30 | CCCn1nc2c(=O)[nH]c(-c3cc(S(=O)(=O)N4CCN(C)CC4)cnc3OCCOC)nc2c1CC | 165 | 4.35 | –
31 | CCOc1ncc(S(=O)(=O)N2CCN(CC)CC2)cc1-c1nc2c3n(nc2c(=O)[nH]1)CCCC3C (single isomer, unassigned; (+)) [listing 2 of 2 here] | – | 3.35 | –
32 | CCc1c2nc(-c3cc(S(=O)(=O)N4CCN(CC)CC4)cnc3OCCOC)[nH]c(=O)c2nn1C1CCOCC1 | 241 | 1.66 | –
33 | CCc1c2nc(-c3cc(S(=O)(=O)N4CCN(CC)CC4)cnc3OCC3CC3)[nH]c(=O)c2nn1CCN1CCOCC1 | 153 | 0.26 | –
34 | CCOc1ncc(S(=O)(=O)N2CCN(CC)CC2)cc1-c1nc2c(CC)n(CCN3CCOCC3)nc2c(=O)[nH]1 | 184 | 0.86 | Ratio [3]: 11.2; Papp A→B at 25 µM [4]: 2.5 ×10⁻⁶ cm/s; logD [5]: 1.6; half-life [6]: 18 min
35 | CCCCOc1ncc(S(=O)(=O)N2CCN(CC)CC2)cc1-c1nc2c(CC)n(C3CN(C)C3)nc2c(=O)[nH]1 | 209 | 0.78 | Ratio [3]: 4; Papp A→B at 25 µM [4]: 6 ×10⁻⁶ cm/s; logD [5]: 2.8; half-life [6]: 74 min
